{"data": "Experimental data gathered from unrelated publications", "target": "Protein kinase C iota type (PRKCI, Homo sapiens, UniProt P41743)", "One construct used (P41743 1-596)": "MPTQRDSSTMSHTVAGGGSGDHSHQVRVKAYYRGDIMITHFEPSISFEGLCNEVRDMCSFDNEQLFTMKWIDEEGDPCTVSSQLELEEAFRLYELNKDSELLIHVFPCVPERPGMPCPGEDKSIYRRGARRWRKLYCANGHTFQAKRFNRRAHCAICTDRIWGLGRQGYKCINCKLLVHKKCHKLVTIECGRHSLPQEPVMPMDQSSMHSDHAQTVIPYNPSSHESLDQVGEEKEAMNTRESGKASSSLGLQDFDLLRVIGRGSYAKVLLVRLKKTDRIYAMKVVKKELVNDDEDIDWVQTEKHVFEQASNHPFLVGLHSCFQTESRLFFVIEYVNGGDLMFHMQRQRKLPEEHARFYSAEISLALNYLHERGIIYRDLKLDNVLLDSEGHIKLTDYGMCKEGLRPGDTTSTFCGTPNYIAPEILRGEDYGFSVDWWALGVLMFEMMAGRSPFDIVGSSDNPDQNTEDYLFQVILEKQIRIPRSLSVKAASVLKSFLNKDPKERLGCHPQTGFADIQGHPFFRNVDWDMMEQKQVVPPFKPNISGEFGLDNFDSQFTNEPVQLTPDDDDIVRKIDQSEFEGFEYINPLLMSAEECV"}
{"Structure (SMILES)": "C[C@@H](c1ccc(-n2cnc3c(N)ncnc32)cc1)N1CCc2nn(C)c(Cc3ccccc3)c2C1=O", "assay": "binding, competition with immobilised ligand", "setting": "0.1 µM", "remaining binding [%]": 82}
{"Structure (SMILES)": "COc1ccnn2ncc(-c3ccnc(N(C)C)n3)c12", "assay": "binding", "setting": "1 µM", "remaining binding [%]": 74}
{"Structure (SMILES)": "COc1ncc2cc3ccccc3nc2c1C#N", "assay": "cell-free assay, competition with immobilised ligand", "setting": "5 µM", "remaining binding [%]": 100}
{"Structure (SMILES)": "CC1CCCN1c1nccc(-c2cnn3ncccc23)n1 (stereo not drawn)", "assay": "binding", "setting": "1 µM", "remaining binding [%]": 100}
{"Structure (SMILES)": "O=C(Nc1cccnn1)N1CC(C/C=C/c2cncc(Oc3ccc(C(F)(F)F)cn3)n2)C1", "assay": "cell-free assay, competition with immobilised ligand", "setting": "1 µM", "remaining binding [%]": 96}
{"Structure (SMILES)": "O=C(Nc1c[nH]nc1C(=O)NC1CCNCC1)c1cc(F)cc(F)c1", "assay": "binding, competition with immobilised ligand", "setting": "1 µM", "remaining binding [%]": 84}
{"Structure (SMILES)": "COc1cnc(Nc2cccc(S(N)(=O)=O)c2)nc1N1CCN(c2ccccc2)C(=O)C1", "assay": "binding, competition with immobilised ligand", "setting": "1 µM", "remaining binding [%]": 96}
{"Structure (SMILES)": "O=C(NCCCN1CCOCC1)c1ccc(Nc2nccc(-c3cc4ccccc4s3)n2)cc1", "assay": "binding, competition with immobilised ligand", "setting": "1 µM", "remaining binding [%]": 87}
{"Structure (SMILES)": "Cc1c(NC(=O)c2cc(C(N)=O)nc3cc(F)ccc23)c(C(F)(F)F)nn1Cc1ccc(C(C)(C)C)cc1", "assay": "cell-free assay, competition with immobilised ligand", "setting": "1 µM", "remaining binding [%]": 98}
{"Structure (SMILES)": "O=C(NCCCN1CCOCC1)c1ccc(Nc2ncc(Cl)c(-c3ccc(Cl)s3)n2)cc1", "assay": "binding, competition with immobilised ligand", "setting": "1 µM", "remaining binding [%]": 98}
{"Structure (SMILES)": "O=C(O)[C@H]1[C@H](Cn2nnc3ccccc3c2=O)CC[C@@H]1C(=O)c1ccc(OCCC2CCOCC2)cc1", "assay": "cell-free assay, competition with immobilised ligand", "setting": "1 µM", "remaining binding [%]": 66}
{"Structure (SMILES)": "CNC(=O)[C@@H]1CC[C@@H](n2c(-c3ccc4cnccc4c3)nc3ccc(C(=O)NCc4cccc(C(N)=O)c4)cc32)C1", "assay": "binding, competition with immobilised ligand", "setting": "1 µM", "remaining binding [%]": 97}
{"Structure (SMILES)": "N[C@H]1CCN(c2nccc(-c3cnn4ncccc34)n2)C1", "assay": "binding", "setting": "1 µM", "remaining binding [%]": 37}
{"Structure (SMILES)": "CN([C@@H]1CCc2c(CC(=O)O)c3ccccc3n2C1)S(=O)(=O)c1ccc(F)cc1", "assay": "cell-free assay, competition with immobilised ligand", "setting": "1 µM", "remaining binding [%]": 100}
{"Structure (SMILES)": "O=C(c1ccc(Nc2ncc(Cl)c(-c3ccc(Cl)s3)n2)cc1)N1CCC(N2CCCC2)CC1", "assay": "binding, competition with immobilised ligand", "setting": "1 µM", "remaining binding [%]": 98}
{"Structure (SMILES)": "F[C@@H]1CCN(c2nccc(-c3cnn4ncccc34)n2)C1", "assay": "binding", "setting": "1 µM", "remaining binding [%]": 100}
{"Structure (SMILES)": "N#Cc1ccc(Nc2ccc3[nH]c(=O)[nH]c3c2)c(Cl)c1", "assay": "cell-free assay, competition with immobilised ligand", "setting": "1 µM", "remaining binding [%]": 86}
{"Structure (SMILES)": "Cc1cnn2ncc(-c3ccnc(N(C)C)n3)c2c1", "assay": "binding", "setting": "1 µM", "remaining binding [%]": 81}
{"Structure (SMILES)": "CCN1CCN(Cc2ccc(C(=O)Nc3ccc(C)c(Oc4ccc5c(c4)CC(=O)N5)c3)cc2C(F)(F)F)CC1", "assay": "binding, competition with immobilised ligand", "setting": "1 µM", "remaining binding [%]": 100}
{"Structure (SMILES)": "C[C@@H]1CCN(c2nccc(-c3cnn4ncccc34)n2)C1", "assay": "binding", "setting": "1 µM", "remaining binding [%]": 64}
{"Structure (SMILES)": "C[C@@H]1CN(c2cc(-c3n[nH]c4ccc(OC5(C)CC5)cc34)ncn2)C[C@H](C)O1", "assay": "cell-free assay, competition with immobilised ligand", "setting": "0.1 µM", "remaining binding [%]": 80}
